The record followed here is PubChem BioAssay.

As usually defined, the viability is a read-out of living cells in per cent, often relative to untreated cells. A word on the inhibition: it is the relative decrease from the control value, in per cent.

Activity calls are given as the source filed them.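 Rule for the calls, unless noted: active = viability at or under a set limit in both replicates, limit being median viability minus 3 SD (cut at about 48% in these data, passing the limit was not always enough); inconclusive = at or under the limit in just one replicate; inactive = at or above the limit in both replicates.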

Assay [1] in a line: Her2 expression decrease, cell viability multiplex – SKBR3 breast tumor cells, AlphaScreen, ATP viability, primary screen (AID 461;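 active = Her2 level under about 52% in both replicate screens, with viability over 70% of control, limit read from the data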;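 for Her2 level: lower value means less Her2 protein in the cells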;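 for viability: percent of carrier control wells set as 100% viability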). The conditions noted are these: SKBR3 Her2 protein level, 18-24 h, measured here: SKBR3 viability, ATP luminescence, at 10 µM. Background: Bead proximity is the source of the signal in Alpha formats.
For assay [2], the target named is Receptor tyrosine-protein kinase erbB-2 (Homo sapiens) (UniProt P04626). The description is as above. The conditions noted are these: 18-24 h, at 10 µM, stronger effect = lower value.
Sequence of Receptor tyrosine-protein kinase erbB-2 (Homo sapiens) (P04626 whole entry, looked up): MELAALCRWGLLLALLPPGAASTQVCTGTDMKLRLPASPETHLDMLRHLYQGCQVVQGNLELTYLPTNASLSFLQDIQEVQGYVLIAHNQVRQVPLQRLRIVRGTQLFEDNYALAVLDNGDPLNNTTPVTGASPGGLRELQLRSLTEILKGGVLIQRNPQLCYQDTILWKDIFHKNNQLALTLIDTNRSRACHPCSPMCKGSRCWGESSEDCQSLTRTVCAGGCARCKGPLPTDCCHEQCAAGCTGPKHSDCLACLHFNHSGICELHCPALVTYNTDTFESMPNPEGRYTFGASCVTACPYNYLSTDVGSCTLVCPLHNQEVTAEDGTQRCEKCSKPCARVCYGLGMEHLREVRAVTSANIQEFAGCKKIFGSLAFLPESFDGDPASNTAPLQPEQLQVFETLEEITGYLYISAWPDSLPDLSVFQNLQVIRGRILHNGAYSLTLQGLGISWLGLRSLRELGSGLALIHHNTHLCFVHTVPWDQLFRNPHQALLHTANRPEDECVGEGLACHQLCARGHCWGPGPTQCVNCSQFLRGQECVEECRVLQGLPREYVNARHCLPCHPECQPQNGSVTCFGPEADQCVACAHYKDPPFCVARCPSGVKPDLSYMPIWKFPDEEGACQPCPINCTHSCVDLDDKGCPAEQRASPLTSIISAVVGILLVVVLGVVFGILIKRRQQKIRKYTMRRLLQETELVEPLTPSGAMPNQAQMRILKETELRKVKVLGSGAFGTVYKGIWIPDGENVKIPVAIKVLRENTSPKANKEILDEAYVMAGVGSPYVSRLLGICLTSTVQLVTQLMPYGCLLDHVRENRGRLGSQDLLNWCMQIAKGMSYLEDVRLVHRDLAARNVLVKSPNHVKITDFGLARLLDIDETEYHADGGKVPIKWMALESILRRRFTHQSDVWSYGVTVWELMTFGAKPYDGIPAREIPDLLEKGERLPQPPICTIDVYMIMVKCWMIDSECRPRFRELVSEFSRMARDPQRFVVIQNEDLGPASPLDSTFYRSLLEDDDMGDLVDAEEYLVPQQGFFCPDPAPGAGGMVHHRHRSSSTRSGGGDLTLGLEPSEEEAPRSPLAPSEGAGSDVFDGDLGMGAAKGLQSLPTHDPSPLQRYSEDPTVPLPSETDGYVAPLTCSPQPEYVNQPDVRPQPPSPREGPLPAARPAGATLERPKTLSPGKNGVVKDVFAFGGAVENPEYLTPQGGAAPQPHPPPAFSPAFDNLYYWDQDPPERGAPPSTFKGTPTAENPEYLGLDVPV
Assay [3] is described as follows: reduced viability of SK-BR-3 breast cancer cells – cell-based, 24 h, human, pilot screen (AID 572;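 active = viability at or below 10% of carrier control in both of two separate runs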;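 note: compound exposure lasted between 18 and 24 h rather than exactly 24 h; 100% = carrier-treated control wells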). The conditions noted are these: SK-BR-3 viability, CellTiter-Glo luminescence, at 10 µM, stronger effect = lower value.
Assay [4] is described as follows: HUVEC growth inhibition – cell-based, human, primary screen (AID 575;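 active = viability at or below 30% in both replicate assays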;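 note: 100% = median of untreated cell wells with 0.1% DMSO on each plate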). The conditions noted are these: HUVEC proliferation, CellTiter-Glo luminescence, 72 h; at 10 µM; stronger effect = lower value. Summed up:
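Test system: HUVEC primary cells. Quantity: 1250 endothelial cells in each well. Dosing: single-point 10 µM, DMSO 0.1% final. Incubation: 72 h treatment at 37 °C. Measured by: CTG luminescence. Control set: DMSO cell controls and MePR drug controls. Plate: collagen-coated 384-well format.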
In general terms: ATP-based viability assays read luminescence as a measure of living cells.

Assay [5] can be described thus: H69AR cell proliferation blockers – human, duplicate replicates, primary screen (AID 580).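 Note: 100% = mean luminescence of untreated wells and 0% = no signal.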 The conditions noted are these: H69AR lung tumor cells viability, ATP luminescence, 72 h; at 10 µM; stronger effect = lower value.
Assay [6] is described as follows: MRP1 drug-resistance reversers in H69AR cells – cell-based, doxorubicin co-treatment, pilot screen (AID 601;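 active = viability loss from added drug above about 55%, and viability with drug at most 40%, in both replicates, limit read from the data, passing the limit was not always enough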). The conditions noted are these: CellTiter-Glo, 72 h, at 10 µM; for differential viability (reversal): stronger effect = higher value.
Assay [7] in a line: yeast transport mutant growth inhibition pilot in 384-well plates, post-Golgi transport modulator project (AID 636; in the data active = inhibition above about 31%). The conditions noted are these: absorbance 615 nm, about 18 h, stronger effect = higher value.
A short description of assay [8]: growth suppression of yeast trafficking mutant, preliminary HTS, modulators of trafficking downstream of Golgi apparatus project, 1536-format plate, OD 615 nm (AID 637; in the data active = inhibition above about 30%). The conditions noted are these: yeast transport mutant growth, absorbance 615 nm, 18 h; stronger effect = higher value.
[9] abbreviates: H69AR cells + 2 uM doxorubicin, measured here: viability with 2 uM doxorubicin, stronger effect = lower value.
Where [10] appears, read: H69AR cells, compound alone cytotoxicity.

As for `CCCn1c2ccccc2c2nnc(SCC(=O)Nc3ncccn3)nc21`, the viability in assay [1] was 105%; in assay [3] it was 105% (inactive); in assay [4] it was 93.4% (inactive); in assay [5], 87.6% (inactive); in assay [6] (setting [9]), 77.4%; in assay [6] (setting [10]) it was 87.6%. The Her2 level in assay [2] was 75.5% (inactive). The differential viability (reversal) in assay [6] (H69AR cells + 2 uM doxorubicin) was 10.3% (inactive). Also, the inhibition in assay [7] is -0.53% (inactive); in assay [8], -2.36% (inactive).
`Cn1c(=O)c2c(ncn2CC(=O)OCC(=O)NC2CCCc3ccccc32)n(C)c1=O` (stereo not given): the viability is 98% in assay [1]; 98% (inactive) in assay [3]; 110% (inactive) in assay [4]; 97.7% (inactive) in assay [5]; 92.4% in assay [6] (setting [9]); 97.7% in assay [6] (setting [10]). Also, in assay [2], the Her2 level was 94% (inactive). Further, the differential viability (reversal) in assay [6] (H69AR cells + 2 uM doxorubicin) is 5.3% (inactive). Also, the inhibition was -0.68% (inactive) in assay [7] and 1.59% (inactive) in assay [8].
In the case of `N#Cc1c(N)nc2c(c1-c1ccncc1)CCCCC2`, the viability in assay [1] is 102%; in assay [3] it was 102% (inactive); in assay [4], 78.2% (inactive); in assay [5], 90.7% (inactive); in assay [6] (setting [9]), 94%; in assay [6] (setting [10]), 90.7%. Moreover, the Her2 level in assay [2] was 86.5% (inactive). Further, the differential viability (reversal) in assay [6] (H69AR cells + 2 uM doxorubicin) was -3.37% (inactive). Further, the results for the inhibition in assay [7] and in assay [8] were -4.4% (inactive) and 4.43% (inactive), respectively.
`CCOCCCNC(=O)CC1Oc2ccc(C)cc2NC1=O` (stereo not given): the viability in assay [1] was 109%; in assay [3] it was 109% (inactive); in assay [4], 86.8% (inactive); in assay [5], 94.7% (inactive); in assay [6] (setting [9]), 97.7%; in assay [6] (setting [10]), 94.7%. Besides, the Her2 level in assay [2] is 100% (inactive). The differential viability (reversal) in assay [6] (H69AR cells + 2 uM doxorubicin) is -3.06% (inactive). Moreover, the values for the inhibition in assay [7] and in assay [8] were -1.6% (inactive) and 5.08% (inactive), respectively.
For `O=C(CCCCC(=O)NCc1cccs1)NCc1cccs1`, the viability in assay [1] was 95.5%; in assay [3], 95.5% (inactive); in assay [4], 99.7% (inactive); in assay [5], 97.8% (inactive); in assay [6] (setting [9]), 97%; in assay [6] (setting [10]) it was 97.8%. Further, in assay [2], the Her2 level was 106% (inactive). Further, the differential viability (reversal) in assay [6] (H69AR cells + 2 uM doxorubicin) was 0.77% (inactive). Moreover, the values for the inhibition in assay [7] and in assay [8] were 1.2% (inactive) and -7.42% (inactive), respectively.
Consider `Cc1ccc(C)n1NC(=O)c1ccco1`, for which the viability in assay [1] is 90%; in assay [3], 90% (inactive); in assay [4] it was 87.2% (inactive); in assay [5], 94.8% (inactive); in assay [6] (setting [9]), 104%; in assay [6] (setting [10]), 94.8%. Moreover, the Her2 level in assay [2] is 90% (inactive). The differential viability (reversal) in assay [6] (H69AR cells + 2 uM doxorubicin) was -9.64% (inactive). In addition, the inhibition in assay [7] was -2.76% (inactive); in assay [8] it was -3.39% (inactive).
In the case of `CCOC(=O)c1c(C)oc2ccc(OCC(=O)N(CC)CC)cc12`, the viability in assay [1] is 85.5%; in assay [3], 85.5% (inactive); in assay [4], 101% (inactive); in assay [5], 101% (inactive); in assay [6] (setting [9]), 97.2%; in assay [6] (setting [10]), 101%. The Her2 level in assay [2] is 85% (inactive). Moreover, the differential viability (reversal) in assay [6] (H69AR cells + 2 uM doxorubicin) is 3.73% (inactive). Besides, the inhibition is -5.26% (inactive) in assay [7] and -0.32% (inactive) in assay [8].
For the compound `COc1ccccc1NC(=O)C1CC(=O)N(c2ccc(F)cc2)C1` (stereo not given), the viability in assay [1] is 99%; in assay [3], 99% (inactive); in assay [4], 109% (inactive); in assay [5], 97.3% (inactive); in assay [6] (setting [9]), 88.4%; in assay [6] (setting [10]), 97.3%. The Her2 level in assay [2] was 144% (inactive). The differential viability (reversal) in assay [6] (H69AR cells + 2 uM doxorubicin) was 8.91% (inactive). The values for the inhibition in assay [7] and in assay [8] were 0.53% (inactive) and 19.2% (inactive), respectively.
In the case of `Cc1cc2cc(CN(CCCN3CCOCC3)C(=O)NC3CCCCC3)c(=O)[nH]c2cc1C`, the viability in assay [1] is 73.5%; in assay [3], 73.5% (inactive); in assay [4], 70.2% (inactive); in assay [5] it was 82.8% (inactive); in assay [6] (setting [9]), 76.5%; in assay [6] (setting [10]), 82.8%. For the same compound, the Her2 level in assay [2] was 83% (inactive). For the same compound, in assay [6] (H69AR cells + 2 uM doxorubicin), the differential viability (reversal) is 6.29% (inactive). Besides, the inhibition in assay [7] is -5.07% (inactive); in assay [8], -2.26% (inactive).
In the case of `O=C(c1ccccc1)c1ccncc1`, the viability in assay [1] was 100%; in assay [3], 100% (inactive); in assay [4], 100% (inactive); in assay [5], 92.4% (inactive); in assay [6] (setting [9]), 96%; in assay [6] (setting [10]), 92.4%. For the same compound, in assay [2], the Her2 level was 76.5% (inactive). Also, in assay [6] (H69AR cells + 2 uM doxorubicin), the differential viability (reversal) was -3.62% (inactive). Also, the values for the inhibition in assay [7] and in assay [8] were -6.05% (inactive) and 5.33% (inactive), respectively.
In the case of `CC(=O)OCC1OC(c2ccccc2)C(OC(C)=O)C(OC(C)=O)C1OC(C)=O` (stereo not given), the viability is 90% in assay [1]; 90% (inactive) in assay [3]; 108% (inactive) in assay [4]; 98.8% (inactive) in assay [5]; 101% in assay [6] (setting [9]); 98.8% in assay [6] (setting [10]). Also, the Her2 level in assay [2] is 94.5% (inactive). Further, the differential viability (reversal) in assay [6] (H69AR cells + 2 uM doxorubicin) was -1.94% (inactive). In addition, the inhibition in assay [7] was -3.21% (inactive); in assay [8], -3.83% (inactive).
Turning to `COc1ccc(OC)c(C(=O)c2coc3ccc(O)c(CN4CCOCC4)c23)c1`, the viability in assay [1] was 95.5%; in assay [3] it was 95.5% (inactive); in assay [4], 97.8% (inactive); in assay [5], 90.1% (inactive); in assay [6] (setting [9]), 94.1%; in assay [6] (setting [10]), 90.1%. Further, the Her2 level in assay [2] was 78% (inactive). Also, the differential viability (reversal) in assay [6] (H69AR cells + 2 uM doxorubicin) was -4.02% (inactive). Besides, the inhibition in assay [7] is -5.07% (inactive); in assay [8], -8.73% (inactive).
As to `COC(=O)CN(c1ccc(C)c(Cl)c1)S(C)(=O)=O`, the viability is 108% in assay [1]; 108% (inactive) in assay [3]; 99.5% (inactive) in assay [4]; 101% (inactive) in assay [5]; 90.5% in assay [6] (setting [9]); 101% in assay [6] (setting [10]). The Her2 level in assay [2] was 100% (inactive). For the same compound, the differential viability (reversal) in assay [6] (H69AR cells + 2 uM doxorubicin) was 10.7% (inactive). The inhibition was -2.27% (inactive) in assay [7] and -0.81% (inactive) in assay [8].
Take `Cc1c(NC(=O)C(C)OC(=O)COc2cccc3c2OC(C)(C)C3)c(=O)n(-c2ccccc2)n1C` (stereo not given): the viability is 112% in assay [1]; 112% (inactive) in assay [3]; 124% (inactive) in assay [4]; 92% (inactive) in assay [5]; 93.3% in assay [6] (setting [9]); 92% in assay [6] (setting [10]). Further, the Her2 level in assay [2] was 106% (inactive). In addition, in assay [6] (H69AR cells + 2 uM doxorubicin), the differential viability (reversal) is -1.3% (inactive). Further, the inhibition is -4.47% (inactive) in assay [7] and 17.2% (inactive) in assay [8].
